Data from ChEMBL document CHEMBL1126717 (J Med Chem, 1993).
pIC50: −log10 of the molar value. Each block holds one molecule with its values, some of them ahead of it.

Assays:
Format in all cases: cell-based
Cyclooxygenase = target: T1, Cyclooxygenase (Rattus norvegicus, UniProt P35355+Q63921); assay: Inhibition of Prostaglandin G/H synthase mediated PGF2-alpha formation in rat basophilic leukemia (RBL-1) cells
T1 sequence (P35355 whole entry): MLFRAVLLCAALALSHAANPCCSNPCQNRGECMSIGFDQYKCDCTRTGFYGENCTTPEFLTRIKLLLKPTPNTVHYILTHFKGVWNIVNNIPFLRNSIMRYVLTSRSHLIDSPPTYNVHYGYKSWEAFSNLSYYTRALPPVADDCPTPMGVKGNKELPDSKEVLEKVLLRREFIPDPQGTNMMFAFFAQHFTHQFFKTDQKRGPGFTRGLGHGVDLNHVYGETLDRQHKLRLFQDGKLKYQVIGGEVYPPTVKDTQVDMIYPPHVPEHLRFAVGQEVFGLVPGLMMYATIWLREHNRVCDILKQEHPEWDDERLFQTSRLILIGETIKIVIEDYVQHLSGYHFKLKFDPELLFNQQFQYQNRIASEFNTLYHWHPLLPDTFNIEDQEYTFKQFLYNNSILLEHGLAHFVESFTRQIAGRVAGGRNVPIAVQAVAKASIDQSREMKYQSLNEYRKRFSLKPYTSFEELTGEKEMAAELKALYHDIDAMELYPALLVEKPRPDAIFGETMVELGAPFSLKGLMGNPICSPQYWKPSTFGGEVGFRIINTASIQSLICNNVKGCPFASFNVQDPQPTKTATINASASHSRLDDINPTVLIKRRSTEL
T1 sequence (Q63921 whole entry): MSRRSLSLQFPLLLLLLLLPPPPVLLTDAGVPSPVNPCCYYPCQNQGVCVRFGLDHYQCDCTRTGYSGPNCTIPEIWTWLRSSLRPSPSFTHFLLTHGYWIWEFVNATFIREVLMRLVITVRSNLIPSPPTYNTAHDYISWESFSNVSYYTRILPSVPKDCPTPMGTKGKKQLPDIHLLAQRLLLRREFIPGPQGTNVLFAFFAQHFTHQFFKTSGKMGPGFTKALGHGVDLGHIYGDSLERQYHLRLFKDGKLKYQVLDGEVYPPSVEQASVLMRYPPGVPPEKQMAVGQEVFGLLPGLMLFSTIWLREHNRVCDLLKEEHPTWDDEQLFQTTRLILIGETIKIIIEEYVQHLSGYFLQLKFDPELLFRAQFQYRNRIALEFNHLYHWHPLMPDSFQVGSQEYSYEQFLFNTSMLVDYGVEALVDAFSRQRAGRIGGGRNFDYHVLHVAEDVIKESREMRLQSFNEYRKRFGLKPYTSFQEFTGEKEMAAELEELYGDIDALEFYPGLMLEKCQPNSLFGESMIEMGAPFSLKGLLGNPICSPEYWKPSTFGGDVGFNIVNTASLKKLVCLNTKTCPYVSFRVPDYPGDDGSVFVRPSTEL

[1] = target: T2, Polyunsaturated fatty acid 5-lipoxygenase (Rattus norvegicus) (UniProt P12527); assay: Inhibition of LTB4 in whole cell 5-lipoxygenase assay in an intact rat basophilic leukemia (RBL-1) cell line
T2 sequence (whole entry): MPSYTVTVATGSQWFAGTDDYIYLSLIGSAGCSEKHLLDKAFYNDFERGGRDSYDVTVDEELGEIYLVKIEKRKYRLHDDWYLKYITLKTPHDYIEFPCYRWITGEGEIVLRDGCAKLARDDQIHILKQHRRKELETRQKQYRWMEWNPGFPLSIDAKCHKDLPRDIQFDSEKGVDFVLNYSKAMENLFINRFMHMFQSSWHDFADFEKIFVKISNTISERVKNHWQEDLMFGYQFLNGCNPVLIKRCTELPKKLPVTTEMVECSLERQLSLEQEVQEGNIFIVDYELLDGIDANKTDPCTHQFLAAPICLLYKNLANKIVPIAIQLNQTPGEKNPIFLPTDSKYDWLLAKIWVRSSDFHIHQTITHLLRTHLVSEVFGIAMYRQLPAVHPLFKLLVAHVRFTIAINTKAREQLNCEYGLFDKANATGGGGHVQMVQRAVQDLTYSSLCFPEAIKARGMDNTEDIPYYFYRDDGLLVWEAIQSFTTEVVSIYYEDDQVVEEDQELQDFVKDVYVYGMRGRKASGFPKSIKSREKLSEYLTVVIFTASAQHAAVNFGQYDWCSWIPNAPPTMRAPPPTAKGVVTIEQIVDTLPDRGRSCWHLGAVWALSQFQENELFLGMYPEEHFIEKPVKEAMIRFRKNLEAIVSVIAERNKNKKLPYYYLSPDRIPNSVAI
Procedure, shortened: (§1)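 RBL-1 cells grown at 37 °C in suspension in MEM with 12% FBS under 5% CO₂. Washed in cold PBS pH 7.4 and resuspended at 2 × 10⁶ cells/mL in PBS with 1.0 mM calcium. Preincubated with test agent in 1% DMSO for 10 min at room temperature, then stimulated with A23187 (5 μM) for 7 min at 37 °C. LTB₄ in the supernatant measured by RIA. Percent inhibition taken against vehicle; IC₅₀ by linear regression on log concentration.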

[2] = target: T3, Cyclooxygenase (Rattus norvegicus) (UniProt P35355+Q63921); assay: Inhibition of PGF2-alpha formation in Prostaglandin G/H synthase assay in an intact rat basophilic leukemia (RBL-1) cell line at 16 uM
Procedure, shortened: (§2)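 RBL-1 suspension cultures (MEM, 12% FBS, 37 °C, 5% CO₂) were washed in PBS and held at 2 × 10⁶ cells/mL in PBS containing 1.0 mM Ca. Cells were exposed to compound in 1% DMSO for 10 min at room temperature, then to 5 μM A23187 for 7 min at 37 °C, and chilled on ice to stop. PGF₂α in the supernatant was measured by RIA. Percent inhibition was calculated relative to vehicle-treated cells.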

[3] = target: T2, Polyunsaturated fatty acid 5-lipoxygenase (Rattus norvegicus); assay: Inhibition of LTB4 in whole cell 5-lipoxygenase assay in an intact rat basophilic leukemia (RBL-1) cell line at 16 uM; procedure, shortened: as §1
[4] = target: T4, Polyunsaturated fatty acid 5-lipoxygenase (Rattus norvegicus, UniProt P12527); assay: Inhibition 5-lipoxygenase mediated LTB4 formation in rat basophilic leukemia (RBL-1) cells
T4 sequence (P12527 whole entry): T2 sequence (whole entry)
Procedure, shortened: as §1, with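 “Washed” for “RBL-1 cells grown at 37 °C in suspension in MEM with 12% FBS under 5% CO₂. Washed”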

[5] = target: T2, Polyunsaturated fatty acid 5-lipoxygenase (Rattus norvegicus); assay: Inhibition of LTB4 in whole cell 5-lipoxygenase assay in an intact rat basophilic leukemia (RBL-1) cell line at 10 uM; procedure, shortened: as §1
[6] = target: T3, Cyclooxygenase (Rattus norvegicus); assay: Inhibition of PGF2-alpha formation in Prostaglandin G/H synthase assay in an intact rat basophilic leukemia (RBL-1) cell line at 10 uM; procedure, shortened: as §2

IC50 (Cyclooxygenase): 11 µM
Compound: Nc1nnc(-c2ccccc2Nc2cccc(C(F)(F)F)c2)s1

IC50 [1]: 7.4 µM
Compound: Oc1nnc(-c2ccccc2Nc2cccc(C(F)(F)F)c2)s1

inhibition [2]: < 40% | inhibition [3]: 86%
Compound: Cc1ccc(Cl)c(Nc2ccccc2-c2nnc(S)n2C)c1Cl

IC50 (Cyclooxygenase): 1 µM
Compound: N#CNc1nnc(-c2ccccc2Nc2cccc(C(F)(F)F)c2)o1

inhibition [3]: < 40%
Compound: FC(F)(F)c1cccc(Nc2ccccc2-c2n[nH]c(S)n2)c1

pIC50 [4]: 6.54 | IC50 (Cyclooxygenase): 1.9 µM
Compound: Cc1ccc(Cl)c(Nc2ccccc2-c2nnc(NC#N)s2)c1Cl

pIC50 [4]: 4.92 | IC50 (Cyclooxygenase): 30 µM
Compound: Cn1c(S)nnc1-c1ccccc1Nc1cccc(C(F)(F)F)c1

Compound: Cc1ccc(Cl)c(Nc2ccccc2-c2nnc(NC#N)o2)c1Cl
IC50 (Cyclooxygenase): 0.25 µM

inhibition [2]: < 40% | inhibition [3]: < 40%
Compound: Cc1ccc(Cl)c(Nc2ccccc2-c2n[nH]c(S)n2)c1Cl

inhibition [5]: 45% | inhibition [6]: < 40%
Compound: Cc1ccc(Cl)c(Nc2ccccc2-c2nnc(N)o2)c1Cl

inhibition [5]: < 40% | inhibition [6]: < 40%
Compound: Oc1n[nH]c(-c2ccccc2Nc2cccc(C(F)(F)F)c2)n1

pIC50 [4]: 5.77 | IC50 (Cyclooxygenase): 2.6 µM
Compound: N#CNc1nnc(-c2ccccc2Nc2cccc(C(F)(F)F)c2)s1

pIC50 [4]: 6.16 | IC50 (Cyclooxygenase): 6.1 µM
Compound: Cc1ccc(Cl)c(Nc2ccccc2-c2nnc(N)s2)c1Cl

IC50 (Cyclooxygenase): 1.7 µM
Compound: Cc1ccc(Cl)c(Nc2ccccc2-c2nnc(S)s2)c1Cl

inhibition [2]: < 40% | inhibition [3]: < 40%
Compound: Cn1c(O)nnc1-c1ccccc1Nc1cccc(C(F)(F)F)c1

IC50 (Cyclooxygenase): 7.1 µM
Compound: Nc1nnc(-c2ccccc2Nc2cccc(C(F)(F)F)c2)o1

inhibition [2]: < 40% | inhibition [3]: < 40%
Compound: Cc1ccc(Cl)c(Nc2ccccc2-c2nnc(O)n2C)c1Cl
